From PMC5800871 (European journal of medicinal chemistry, 2017)
Structures can show the parent of a compound that is named as a salt.

Assays:
Assay type in all cases: in vitro ADME
CYP1A2 = target: T1, CYP1A2 (Homo sapiens, UniProt P05177); assay: Cytochrome P450 inhibition assay, CYP1A2; conditions: CYP activity as % of control, 10 μM, human liver microsomes
T1 sequence (P05177 1-516): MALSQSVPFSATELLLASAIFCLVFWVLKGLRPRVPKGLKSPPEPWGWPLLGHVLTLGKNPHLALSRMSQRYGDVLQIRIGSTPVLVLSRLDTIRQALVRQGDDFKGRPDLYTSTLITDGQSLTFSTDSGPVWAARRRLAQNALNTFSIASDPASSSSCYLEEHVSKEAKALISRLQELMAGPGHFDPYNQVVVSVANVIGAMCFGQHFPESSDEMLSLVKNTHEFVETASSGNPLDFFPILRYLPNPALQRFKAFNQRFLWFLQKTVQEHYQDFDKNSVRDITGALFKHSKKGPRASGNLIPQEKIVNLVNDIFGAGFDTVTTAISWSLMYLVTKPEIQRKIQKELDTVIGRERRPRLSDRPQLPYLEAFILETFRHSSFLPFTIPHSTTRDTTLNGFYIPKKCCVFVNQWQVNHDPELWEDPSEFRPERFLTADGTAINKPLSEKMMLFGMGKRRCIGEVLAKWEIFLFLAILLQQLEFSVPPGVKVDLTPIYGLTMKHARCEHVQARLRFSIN

CYP2C9 = CYP2C9 (Homo sapiens, UniProt P11712); assay: Cytochrome P450 inhibition assay, CYP2C9; conditions: CYP activity as % of control, 10 μM, human liver microsomes
Sequence of CYP2C9 (P11712 whole entry): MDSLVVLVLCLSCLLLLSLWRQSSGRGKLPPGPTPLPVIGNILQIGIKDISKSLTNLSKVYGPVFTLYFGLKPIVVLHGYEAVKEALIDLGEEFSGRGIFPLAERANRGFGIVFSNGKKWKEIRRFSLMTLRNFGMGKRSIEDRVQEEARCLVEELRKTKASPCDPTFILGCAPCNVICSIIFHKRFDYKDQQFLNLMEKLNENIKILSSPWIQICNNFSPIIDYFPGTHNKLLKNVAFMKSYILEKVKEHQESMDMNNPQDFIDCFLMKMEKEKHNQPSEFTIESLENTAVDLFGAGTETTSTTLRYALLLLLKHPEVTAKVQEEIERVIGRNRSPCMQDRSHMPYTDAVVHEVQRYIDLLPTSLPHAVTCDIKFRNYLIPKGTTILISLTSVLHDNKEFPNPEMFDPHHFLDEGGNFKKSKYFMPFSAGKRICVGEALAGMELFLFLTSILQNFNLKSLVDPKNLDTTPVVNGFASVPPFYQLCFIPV

CYP 3A4 = assay: Cytochrome P450 inhibition assay, CYP3A4; conditions: CYP activity as % of control, 10 μM, human liver microsomes
[1] = Liver microsomal stability, human; conditions: 1 μM, 0.5 mg/mL microsomal protein, NADPH, 37 °C
Procedure, shortened: (§1)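 Liver microsomes (human pool of 150 donors; dog, rat, mouse) at 0.5 mg/mL protein in 100 mM phosphate buffer pH 7.4 with test compound at 1 μM final, 37 °C. Started with NADPH regeneration system and stopped with ice-cold acetonitrile at 0 and 30 min. Supernatant analysed by LC-MS/MS. Percent parent remaining from peak areas against the 0 min sample (100 %), stopped before NADPH addition.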

[2] = Liver microsomal stability, rat; conditions: 1 μM, 0.5 mg/mL microsomal protein, NADPH, 37 °C
Procedure, shortened: as §1

[3] = Liver microsomal stability, dog; conditions: 1 μM, 0.5 mg/mL microsomal protein, NADPH, 37 °C
Procedure, shortened: as §1

[4] = Liver microsomal stability, mouse; conditions: 1 μM, 0.5 mg/mL microsomal protein, NADPH, 37 °C
Procedure, shortened: as §1

CYP2C19 = CYP2C19 (Homo sapiens, UniProt P33261); assay: Cytochrome P450 inhibition assay, CYP2C19; conditions: CYP activity as % of control, 10 μM, human liver microsomes
Sequence of CYP2C19 (P33261 whole entry): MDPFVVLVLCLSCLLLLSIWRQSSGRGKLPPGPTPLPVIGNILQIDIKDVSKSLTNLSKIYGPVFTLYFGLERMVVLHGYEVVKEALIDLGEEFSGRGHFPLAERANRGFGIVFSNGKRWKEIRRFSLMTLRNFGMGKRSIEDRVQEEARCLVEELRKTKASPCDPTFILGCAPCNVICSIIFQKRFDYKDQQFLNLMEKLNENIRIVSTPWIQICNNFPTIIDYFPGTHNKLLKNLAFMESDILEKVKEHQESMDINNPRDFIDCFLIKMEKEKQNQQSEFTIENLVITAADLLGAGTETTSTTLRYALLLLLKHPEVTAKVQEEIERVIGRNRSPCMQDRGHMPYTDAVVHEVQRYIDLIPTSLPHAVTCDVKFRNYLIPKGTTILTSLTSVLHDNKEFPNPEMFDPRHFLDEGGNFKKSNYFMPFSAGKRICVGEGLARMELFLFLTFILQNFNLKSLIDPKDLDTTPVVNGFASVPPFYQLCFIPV

CYP2D6 = CYP2D6 (Homo sapiens, UniProt P10635); assay: Cytochrome P450 inhibition assay, CYP2D6; conditions: CYP activity as % of control, 10 μM, human liver microsomes
Sequence of CYP2D6 (P10635 whole entry): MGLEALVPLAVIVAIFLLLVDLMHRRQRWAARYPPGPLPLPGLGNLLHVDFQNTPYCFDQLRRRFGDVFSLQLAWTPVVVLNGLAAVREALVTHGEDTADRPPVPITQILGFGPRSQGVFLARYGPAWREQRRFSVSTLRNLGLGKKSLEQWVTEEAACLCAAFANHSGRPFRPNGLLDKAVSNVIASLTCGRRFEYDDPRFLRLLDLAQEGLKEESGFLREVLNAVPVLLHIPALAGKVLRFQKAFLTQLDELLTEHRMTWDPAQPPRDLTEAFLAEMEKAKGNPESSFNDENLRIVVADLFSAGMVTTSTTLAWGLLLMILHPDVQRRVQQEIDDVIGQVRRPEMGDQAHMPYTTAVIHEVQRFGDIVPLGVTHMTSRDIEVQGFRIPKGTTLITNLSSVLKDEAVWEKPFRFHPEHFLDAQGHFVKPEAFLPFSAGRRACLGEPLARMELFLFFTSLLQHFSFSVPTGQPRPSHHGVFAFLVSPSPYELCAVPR

Row | Compound | Cytochrome P450 inhibition (% of control) 1A2 (CYP1A2) | Cytochrome P450 inhibition (% of control) 2C9 (CYP2C9) | Cytochrome P450 inhibition (% of control) 3A4 (CYP 3A4) | Liver microsomal stability (% remaining after 30 min) Human [1] | Liver microsomal stability (% remaining after 30 min) Rat [2] | Liver microsomal stability (% remaining after 30 min) Dog [3] | Liver microsomal stability (% remaining after 30 min) Mouse [4] | Cytochrome P450 inhibition (% of control) 2C19 (CYP2C19) | Cytochrome P450 inhibition (% of control) 2D6 (CYP2D6)
1 | C=CC(=O)Nc1cc(Nc2ncc(I)c(Nc3ccccc3P(C)(C)=O)n2)c(OC)cc1N(C)CCN(C)C [Compound 7h, N-(2-((2-(Dimethylamino)ethyl)(methyl)amino)-5-((4-((2-(dimethylphosphoryl)phenyl)amino)-5-iodopyrimidin-2-yl)amino)-4-methoxyphenyl)acrylamide trifluoroacetate salt] | 91 % of control | >100 % of control | 88 % of control | 65 % remaining after 30 min | 81 % remaining after 30 min | – | – | – | –
2 | C=CC(=O)Nc1cc(Nc2ncc(Cl)c(Nc3ccccc3S(=O)(=O)N(C)C)n2)c(OC)cc1N(C)CCN(C)C [Compound 7k, N-(5-((5-Chloro-4-((2-(N,N-dimethylsulfamoyl)phenyl)amino)pyrimidin-2-yl)amino)-2-((2-(dimethylamino)ethyl)(methyl)amino)-4-methoxyphenyl)acrylamide] | – | – | – | – | – | 31 % remaining after 30 min | – | – | –
3 | C=CC(=O)Nc1cc(Nc2ncc(Cl)c(Nc3ccccc3P(C)(C)=O)n2)c(OC)cc1N(C)CCN(C)C [Compound 7g, N-(5-((5-Chloro-4-((2-(dimethylphosphoryl)phenyl)amino)pyrimidin-2-yl)amino)-2-((2-(dimethylamino)ethyl)(methyl)amino)-4-methoxyphenyl)acrylamide trifluoroacetate salt] | 93 % of control | >100 % of control | 91 % of control | 61 % remaining after 30 min | 76 % remaining after 30 min | – | 66 % remaining after 30 min | – | –
4 | C=CC(=O)Nc1cc(Nc2nccc(Nc3ccccc3S(=O)(=O)N(C)C)n2)c(OC)cc1N(C)CCN(C)C [Compound 7i, N-(2-((2-(Dimethylamino)ethyl)(methyl)amino)-5-((4-((2-(N,N-dimethylsulfamoyl)phenyl)amino)pyrimidin-2-yl)amino)-4-methoxyphenyl)acrylamide] | 82 % of control | 88 % of control | – | 10 % remaining after 30 min | – | – | 5 % remaining after 30 min | – | –
5 | C=CC(=O)Nc1cc(Nc2ncc(I)c(Nc3ccccc3S(=O)(=O)N(C)C)n2)c(OC)cc1N(C)CCN(C)C [Compound 7l, N-(2-((2-(Dimethylamino)ethyl)(methyl)amino)-5-((4-((2-(N,N-dimethylsulfamoyl)phenyl)amino)-5-iodopyrimidin-2-yl)amino)-4-methoxyphenyl)acrylamide] | – | – | – | – | 12 % remaining after 30 min | – | 12 % remaining after 30 min | – | –
6 | C=CC(=O)Nc1cc(Nc2ncc(F)c(Nc3ccccc3S(=O)(=O)N(C)C)n2)c(OC)cc1N(C)CCN(C)C [Compound 7j, N-(2-((2-(Dimethylamino)ethyl)(methyl)amino)-5-((4-((2-(N,N-dimethylsulfamoyl)phenyl)amino)-5-fluoropyrimidin-2-yl)amino)-4-methoxyphenyl)acrylamide] | >100 % of control | – | – | – | 7 % remaining after 30 min | – | 10 % remaining after 30 min | 91 % of control | >100 % of control
